Measurements pooled from the literature.
Lines come from different studies, so protocols differ. ≈ marks a conversion by molar mass, not a printed value.
Organism: Streptococcus pneumoniae
Effect on: microbial growth

| SMILES | technique | strain | time | MIC [µg/mL] |
| --- | --- | --- | --- | --- |
| O=C1NC(=S)S/C1=C\c1ccc(-c2ccc(N(c3ccccc3)c3ccccc3)cc2)c2ccccc12 | broth dilution | ATCC49619 |  | 1000 (≈ 1940 µM) |
| CN(C)[C@@H]1C(O)=C(C(N)=O)C(=O)[C@@]2(O)C(O)=C3C(=O)c4c(cc5ccc(CN6CC(C#N)C6)cc5c4O)C[C@H]3C[C@@H]12 | broth dilution | ATCC49619 |  | 0.5 (≈ 0.895 µM) |
| N=C(N)NN=Cc1ccc(OC/C=C\COc2ccc(C=NNC(=N)N)cc2)cc1 |  | D39 | 16 h | ≤ 3 |
| O=C1NC(=S)S/C1=C\c1ccc(-c2ccc(N(c3ccccc3)c3ccccc3)cc2)cc1 | broth dilution | ATCC49619 |  | 1000 (≈ 2150 µM) |
| COc1cc(Cc2cnc(N)nc2N)cc(OC)c1OC | broth dilution |  | 24 h | 0.25 (≈ 0.861 µM) |
| O=C1NC(=S)N/C1=C\c1ccc(-c2ccc(N(c3ccccc3)c3ccccc3)cc2)cc1 | broth dilution | ATCC49619 |  | > 1000 |
| CN(C)[C@@H]1C(O)=C(C(N)=O)C(=O)[C@@]2(O)C(O)=C3C(=O)c4c(cc5ccc(-c6ccccc6)cc5c4O)C[C@H]3C[C@@H]12 | broth dilution | ATCC49619 |  | 32 (≈ 59.2 µM) |
| O=C(O)CN1C(=O)/C(=C/c2c3ccccc3c(-c3ccc(N(c4ccccc4)c4ccccc4)cc3)c3ccccc23)NC1=S | broth dilution | ATCC49619 |  | > 1000 |
| O=[N+]([O-])c1ccc(O)c2ncccc12 | broth dilution | ATCC49619 |  | 8 (≈ 42.1 µM) |
| CN(C)[C@@H]1C(O)=C(C(N)=O)C(=O)[C@@]2(O)C(O)=C3C(=O)c4c(cc5cc(N)ccc5c4O)C[C@H]3C[C@@H]12 | broth dilution | ATCC49619 |  | 1 (≈ 2.09 µM) |
| CN(C)c1ccc(O)c2c1C[C@H]1C[C@H]3[C@H](N(C)C)C(O)=C(C(N)=O)C(=O)[C@@]3(O)C(O)=C1C2=O |  | 157E |  | < 0.06 |
| C[C@@H](O)[C@H]1C(=O)N2C(C(=O)O)=C(S[C@@H]3CN[C@H](C(=O)N(C)C)C3)[C@H](C)[C@H]12 | broth dilution | ATCC49619 |  | 0.25 (≈ 0.652 µM) |
| O=c1[nH]cc(F)c(=O)[nH]1 | broth dilution |  | 24 h | 0.125 (≈ 0.961 µM) |
| CN(C)c1cc(NC(=O)CNC(C)(C)C)c(O)c2c1C[C@H]1C[C@H]3[C@H](N(C)C)C(O)=C(C(N)=O)C(=O)[C@@]3(O)C(O)=C1C2=O |  | 157E |  | < 0.06 |
